From PubChem BioAssay
Most compounds without a hit are left out; they make up all but 3% or so of the library.
PKD1 kinase inh – PKD1 (human) kinase inhibition; inhibition, % (test concentration not listed); actives 0.056% (n = 200,000); PKD1 kinase fluorescence polarization assay; in the data active = inhibition above about 50%
Target sequence (Q15139 whole entry, looked up): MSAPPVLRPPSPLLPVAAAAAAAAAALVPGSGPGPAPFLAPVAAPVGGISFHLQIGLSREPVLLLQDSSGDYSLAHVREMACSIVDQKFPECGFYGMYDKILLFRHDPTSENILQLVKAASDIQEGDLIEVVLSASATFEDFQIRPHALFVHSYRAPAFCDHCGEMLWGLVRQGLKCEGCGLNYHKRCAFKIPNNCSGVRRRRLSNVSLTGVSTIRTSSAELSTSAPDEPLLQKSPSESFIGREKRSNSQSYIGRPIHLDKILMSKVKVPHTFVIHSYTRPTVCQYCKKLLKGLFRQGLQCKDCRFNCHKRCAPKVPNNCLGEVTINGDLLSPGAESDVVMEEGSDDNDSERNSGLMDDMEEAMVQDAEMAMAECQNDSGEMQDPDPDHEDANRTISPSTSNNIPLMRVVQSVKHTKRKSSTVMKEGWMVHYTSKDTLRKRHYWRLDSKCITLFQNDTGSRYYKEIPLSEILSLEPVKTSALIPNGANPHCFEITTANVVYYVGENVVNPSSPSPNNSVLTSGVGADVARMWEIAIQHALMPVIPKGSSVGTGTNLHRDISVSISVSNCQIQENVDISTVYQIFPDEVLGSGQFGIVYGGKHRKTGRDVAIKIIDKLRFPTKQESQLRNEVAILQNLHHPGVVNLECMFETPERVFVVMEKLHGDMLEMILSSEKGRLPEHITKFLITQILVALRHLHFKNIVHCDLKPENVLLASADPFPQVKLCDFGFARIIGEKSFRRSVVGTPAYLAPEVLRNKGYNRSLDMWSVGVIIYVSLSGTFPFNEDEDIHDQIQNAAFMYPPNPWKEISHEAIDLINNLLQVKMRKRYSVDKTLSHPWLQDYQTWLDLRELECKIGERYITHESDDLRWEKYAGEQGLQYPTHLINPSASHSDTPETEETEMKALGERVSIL
Rad51 HR inh – blocks human Rad51 in homologous recombination; Q06609; hRad51 DNA strand exchange, fluorescence dequenching; inhibition, % at 10 µM; actives 0.085% (n = 200,000);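 active = inhibition above 40% at the single screening dose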;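 note: 0% = DMSO control wells and 100% = blanks with heterologous ssDNA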
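Test system – preformed human Rad51 ssDNA filaments · Reagent – Donor/quencher-labelled 47-bp dsDNA substrate · Incubation – 37 °C 15-min filament assembly, 30-min compound preincubation, 15-min exchange · Signal – FRET fluorescence dequenching, excitation 485 nm, emission 520 nm · Read-out – percent inhibition from fluorescence, normalised to plate control and blank means · Benchmarks – plate control and blank wells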
ROMK primary – human ROMK K+ channel modulation, primary screen. P48048. Tet-inducible ROMK, thallium flux fluorescence; actives lie on both sides. B-score at 10 µM. actives 2% (n = 130,000). AID 1918;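 active = signal ratio slope over the read window, or its plate-corrected B-score, at least 3 SD from the plate mean, either direction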;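 note: B-score of the F/F0 ratio slope over 7 to 12 s after thallium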
KCC2 mod – modulates chloride dependent transport by human KCC2. KCC2 cells, thallium flux FluoZin-2 fluorescence. B-score of Tl+ flux slope (higher = more flux/activation; lower = inhibition) at 10 µM. actives 2.2% (n = 190,000);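 active = thallium flux slope and its plate-corrected score both differing from the plate sample mean at a set confidence after two filtering rounds, in either direction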;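 note: slope of fluorescence scaled to starting intensity during 10 to 20 s after thallium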
KCC2 secondary – KCC2 (human) modulation, secondary assay | AID 1713 | actives 15% (n = 3,700) | shares compounds with KCC2 mod | HEK293-KCC2, thallium flux, FluoZin2 fluorescence; stronger effect = higher value | normalised thallium flux (F/F0 slope) at 10 µM;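 active = thallium flux slope above the same plate's solvent-only control mean plus 3 SD; inconclusive = the two replicate wells disagree; inactive = no significant difference from solvent-only control wells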
KCC2 bumet counter – thallium flux persisting under bumetanide in KCC2 cells, counter-screen secondary assay | shares compounds with KCC2 mod | HEK293-KCC2 + bumetanide/ouabain, thallium flux FluoZin2; stronger effect = higher value | normalized thallium flux at 10 µM | actives 49% (n = 3,700);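 active = thallium entry rate above the same plate's blocked-transporter control wells by more than 3 SD; inconclusive = the two repeat wells disagree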;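 note: raw slope of fluorescence over initial fluorescence between 10 and 20 s after thallium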
KCC2 secondary2 – confirmation of human KCC2 transport modulators; normalized thallium flux at 10 µM; HEK293-KCC2, thallium flux FluoZin2 fluorescence; actives lie on both sides; F/F0 rise rate, 10–20 s post-thallium; shares compounds with KCC2 mod; actives 23% (n = 3,700);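 active = thallium flux slope more than 3 SD above or below the plate's solvent-only control mean, mostly below; inconclusive = the two repeat wells disagreed; inactive = no significant shift from solvent-only controls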;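 note: raw slope with 0.1% DMSO as baseline and bumetanide as block control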
HEK293 Tl flux – acts in parental HEK cells, KCC2 counter-screen; shares compounds with KCC2 mod; HEK293 parental cells, thallium flux FluoZin2, ouabain; baseline-ratio fluorescence slope, 10–20 s after thallium; thallium flux rate (normalised fluorescence) at 10 µM; actives 46% (n = 3,700); AID 1716;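 active = thallium flux rate significantly above the same plate's solvent-only control wells, beyond their mean plus 3 SD; inconclusive = the two replicate wells gave conflicting results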
KCC2 retest ouab – KCC2 (human) modulation, ouabain retest; raw Tl+ flux slope (below DMSO = inhibition, above = activation) at 10 µM; shares compounds with KCC2 mod; actives 48% (n = 3,700); HEK293-KCC2, thallium flux FluoZin2 fluorescence; bidirectional: low = inhibitor, high = activator;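 active = thallium flux slope beyond 3 SD from same-plate DMSO control mean in most replicates, usually higher, sometimes lower; inconclusive = repeat tests gave conflicting results; inactive = no significant difference from controls in most replicates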;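 note: slope of initial-normalized fluorescence between seconds 10 and 20 after thallium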
HEK counter2 – parental HEK flux effect, counter-screen 2 | shares compounds with KCC2 mod | HEK293 parental, thallium flux FluoZin-2 fluorescence slope | thallium flux slope at 10 µM | actives 33% (n = 3,700) | AID 1718;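 active = thallium flux slope above the same plate's solvent-control mean plus 3 SD in both duplicate wells; inconclusive = duplicate wells that disagreed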;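 note: run without ouabain in cells lacking the KCC2 cotransporter; slope of fluorescence scaled to its starting value between 10 and 20 s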
Active calls of the source: *; ? = inconclusive; . = no result given.

SMILES | PKD1 kinase inh | Rad51 HR inh | ROMK primary | KCC2 mod | KCC2 secondary | KCC2 bumet counter | KCC2 secondary2 | HEK293 Tl flux | KCC2 retest ouab | HEK counter2
CCOC(=O)C1=C(c2ccccc2)NC(=O)NC1c1ccc(OC)c(OC)c1 (stereo not drawn) | -8 | -5 | 0.1 | -0.59 | . | . | . | . | . | .
CC(=O)Cc1nsc(NC(=O)c2ccc(-c3ccc(Cl)cc3Cl)o2)n1 | -3 | 0 | . | . | . | . | . | . | . | .
CCc1nnc(NC(=O)CSc2nnc(CNc3ccc(Cl)cc3)o2)s1 | -6 | -4 | -0.64 | . | . | . | . | . | . | .
O=C1COc2ccc(-c3csc(=Nc4ccc(OC(F)F)cc4)n3CC3CCCO3)cc2N1 (stereo not drawn) | -1 | -1 | . | -4.8* | 0.0071 | 0.0051 | 0.028 | 0.0075 | 0.017 | 0.01
Cc1cc(Cl)ccc1OCc1n[nH]c(=S)n1C1CCCCC1 | -6 | -2 | . | 16* | 0.0072 | 0.041* | 0.049* | 0.04* | 0.036* | 0.031*
Oc1c(Cl)cc(Cl)cc1C=Nc1ccc(Br)cc1 | -7 | 1 | . | -1.6 | . | . | . | . | . | .
CCOc1cc(/C=N/NC(=O)CCCC(=O)NC2CCCCC2)ccc1O | 0 | 2 | 0.29 | 0.35 | . | . | . | . | . | .
Cc1ccc2[nH]c(=O)c(C(c3nnnn3CC3CCCO3)N3CCc4ccccc4C3)cc2c1 (stereo not drawn) | -3 | 0 | -1.6 | 0.39 | . | . | . | . | . | .
Cc1nc2scc(-c3ccc(Cl)cc3)c2c(=O)o1 | 0 | -1 | -1.2 | . | 0.0094 | 0.0067 | 0.033 | 0.004 | 0.019 | 0.011
O=C(C1CCN(S(=O)(=O)c2cccs2)CC1)N1CCc2ccccc2C1 | 7 | 5 | . | -4.1* | 0.0057 | 0.0046 | 0.024* | 0.0073 | 0.018* | 0.0099
COc1ccc(S(=O)(=O)N(CCc2ccccc2)CC(=O)O)cc1Cl | 3 | -1 | . | -3.8* | 0.0099 | ? | 0.027* | 0.0044 | 0.017* | 0.012
Cc1ccc(SCCNC(=O)/C=C/c2cccc([N+](=O)[O-])c2)cc1 | -9 | . | -0.51 | -4.5* | 0.0073 | 0.0047 | 0.035 | 0.0068 | 0.015* | 0.011
CCCCN(C)CCCNC(=O)C1CC(=O)N(Cc2ccc(OC)cc2)C1 (stereo not drawn) | -1 | 0 | 0.017 | . | 0.009 | 0.0051 | 0.031 | 0.0075 | 0.019 | 0.011
COc1ccccc1NC(=S)N=Nc1c(O)[nH]c2ccc(Br)cc12 | . | -10 | . | 9.1* | 0.0071 | 0.01* | 0.037 | 0.014* | ? | 0.017*
COc1ccc(C2c3sc(=O)[nH]c3SC3C(=O)N(c4ccccc4)C(=O)C32)cc1 (stereo not drawn) | -5 | -3 | . | -5.9* | 0.0055 | 0.0087* | 0.022* | 0.0097* | 0.011* | 0.011
CC(C)(C)NC(=O)C(=O)NNC(=O)c1cccc(F)c1 | 1 | . | 0.15 | 21* | 0.006 | 0.025* | 0.038* | 0.024* | 0.032* | 0.026*
Cc1nc(-c2ccccc2)sc1-c1ccn[nH]1 | -4 | -1 | -0.076 | -1.4 | . | . | . | . | . | .
CCOC(=O)c1c(C)nc(C)c(C(=O)OCC)c1-c1cccnc1 | . | 21 | . | 0.019 | . | . | . | . | . | .
O=S1(=O)CC(O)C(N=Nc2c(O)n(Cc3ccccc3)c3ccccc23)C1 (stereo not drawn) | . | 1 | . | 0.0033 | . | . | . | . | . | .
O=C(NCCCCc1ccccc1)C1CC(c2ccccc2C(F)(F)F)=NO1 (stereo not drawn) | . | -1 | . | -4.2* | 0.008 | 0.0044 | 0.023* | 0.0064 | 0.016* | 0.0098
COc1ccc([N+](=O)[O-])cc1NC(=O)c1cn(-c2ccc(C)c(C)c2)c(=O)c2ccccc12 | -9 | 1 | 0.012 | -0.073 | . | . | . | . | . | .
COc1ccc(CNc2nc3ccccc3n2C)c(O)c1 | . | 9 | . | . | . | . | . | . | . | .
Cc1ccn(C(=O)c2ccc(NC(=O)C3CC3)cc2)n1 | 0 | 6 | -0.62 | 0.055 | . | . | . | . | . | .
Nc1nonc1C(=O)NCCNCc1ccccc1OCc1ccccc1F | -6 | 2 | . | -0.38 | . | . | . | . | . | .
Cc1ccc(-c2cc(N)n(-c3ccc(F)cc3)n2)cc1 | -2 | 8 | 1 | 1 | . | . | . | . | . | .
SMILES | PKD1 kinase inh | Rad51 HR inh | ROMK primary | KCC2 mod | KCC2 secondary | KCC2 bumet counter | KCC2 secondary2 | HEK293 Tl flux | KCC2 retest ouab | HEK counter2
O=C(Nc1nc2ccccc2s1)c1ccc(N2CCCCC2)c([N+](=O)[O-])c1 | -8 | -2 | . | -1.3 | . | . | . | . | . | .
Cc1ccc(/C=N/n2c(-c3ccncc3)n[nH]c2=S)s1 | . | 6 | . | 0.78 | . | . | . | . | . | .
CC1=NN(C(N)=S)C(=O)C1N=Nc1ccccc1 (stereo not drawn) | -10 | -2 | 2.2 | 5.2* | 0.006 | 0.024* | 0.029 | ? | ? | 0.012
O=C(CS(=O)(=O)c1ccc(Cl)cc1)NCCS(=O)(=O)c1ccc(Cl)cc1 | -6 | -2 | 0.67 | . | . | . | . | . | . | .
C/C(=N\NC(=O)c1nn(C)c(C)c1Br)c1ccc(NC(=O)c2ccccc2F)cc1 | 10 | . | 1.1 | 0.54 | . | . | . | . | . | .
Cn1c(NCCCO)nc2c1c(=O)n(Cc1ccccc1F)c(=O)n2C | -3 | -2 | 1.2 | 0.23 | 0.01 | ? | 0.027 | 0.0071 | 0.02 | 0.0097
COc1cc(OC)c(C2=NOC(C(=O)NCc3cccs3)C2)cc1Cl (stereo not drawn) | 4 | 1 | 2.7 | -0.66 | . | . | . | . | . | .
Cc1ccc2cccc(NC(=S)NC(=O)c3c(Br)cnn3C)c2n1 | 6 | 4 | . | 5.7* | 0.0067 | 0.015* | 0.027 | 0.014* | 0.029* | 0.012*
Cc1ccc(-c2n[nH]c(=O)c3ccccc23)cc1S(=O)(=O)NCCN1CCOCC1 | -2 | -4 | -0.0049 | 0.32 | 0.009 | 0.0087* | 0.032 | 0.0088* | 0.023 | ?
C(=C\c1ccccc1)/CN1CCN(Cc2ccc3c(c2)OCCO3)CC1 | -7 | 0 | . | 3.4* | 0.0083 | 0.005 | 0.035 | 0.008 | 0.021 | 0.011
O=C(Cn1cnc2c(nnn2Cc2ccc(F)cc2)c1=O)N1CCCCC1 | -3 | . | -0.22 | . | 0.0076 | 0.0057 | 0.03 | 0.0085 | 0.014* | 0.012
Cc1noc(/C=C/c2ccco2)c1S(=O)(=O)N1CCC(C(=O)N2CCc3ccccc3C2)CC1 | -4 | . | . | -0.53 | 0.0054 | 0.0046 | 0.026* | 0.0072 | ? | 0.01
COC(=O)CNC(=O)C(Cc1ccccc1)NS(=O)(=O)c1ccc2c(c1)c(=O)n(C)c(=O)n2C (stereo not drawn) | -2 | 17 | -0.28 | 0.42 | . | . | . | . | . | .
CCN(CCCn1c(=S)[nH]c2ncccc2c1=O)c1ccccc1 | -4 | -3 | . | 78* | 0.019* | 0.14* | 0.038 | 0.12* | 0.12* | 0.023*
COc1ccc(OCCCc2c(C)n[nH]c2C)cc1 | -1 | . | -0.78 | 4.8* | 0.0088 | 0.0068 | 0.03 | 0.0077 | 0.033 | ?
COc1ccc(CCNC(=O)c2c(O)c3c([nH]c2=O)CCCC3)cc1OC | -5 | . | 0.29 | . | . | . | . | . | . | .
